Reference: ChEMBL document CHEMBL3758131, “Towards new 5-HT7 antagonists among arylsulfonamide derivatives of (aryloxy)ethyl-alkyl amines: Multiobjective based design, synthesis, and antidepressant and anxiolytic properties” (Eur J Med Chem, 2016)
pKi: −log10 of the molar value.

Columns and labels:
Mus musculus [1] = assay: Antidepressant activity in C57BL/6J mouse assessed as number of events at […], ip measured over 6 mins by tail suspension test (reference value: 1325.1 +/- 77.8 to 1773.4 +/- 109.9); assay type: functional
[2] = biological target: 5-hydroxytryptamine receptor 6 (Homo sapiens, UniProt P50406); assay: Displacement of [3H]-LSD from human 5-HT6 receptor expressed in HEK293 cells after 1 hr; assay type: cell-based
How it was run: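 Membranes from stably transfected HEK293 cells were homogenized in assay buffer and spun twice at 35,000 g with a 15-min 37 °C step between. Binding ran 1 h at 37 °C and was stopped by rapid filtration, then filter radioactivity was counted. 5-HT6 buffer: 50 mM Tris-HCl, 0.5 mM EDTA, 4 mM MgCl2, with methiothepine for nonspecific binding. D2L buffer: Tris-HCl, EDTA, MgCl2, 120 mM NaCl, KCl, CaCl2, ascorbate, with (+)butaclamol for nonspecific binding. Triplicate, 7–8 concentrations (10^-11–10^-4 M).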

Mus musculus [3] = assay: Antidepressant activity in ip dosed C57BL/6J mouse assessed as reduction in immobility time of mouse by tail suspension test; assay type: functional; conditions: read-out: MED
Mus musculus [4] = assay: Antidepressant activity in C57BL/6J mouse assessed as number of events at 5 mg/kg, ip measured over 6 mins by tail suspension test (reference value: 1325.1 +/- 77.8 to 1773.4 +/- 109.9); assay type: functional
Mus musculus [5] = assay: Antidepressant activity in C57BL/6J mouse assessed as average force at […], ip measured over 6 mins by tail suspension test (reference value: 0.281 +/- 0.018 to 0.359 +/- 0.027 N); assay type: functional
Mus musculus [6] = assay: Toxicity in ip dosed C57BL/6J mouse assessed as effect on spontaneous locomotory activity at MED measured over 6 mins; assay type: organism-based; conditions: in vivo, 0.1 h
How it was run: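 Mice habituated 30 min in individual cages, then ambulation counted over a period matching each behavioural test: 6 min for the tail suspension test and 1 min 15 s for the four-plate test. Compounds given ip at the active doses.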

[7] = biological target: T1, 5-hydroxytryptamine receptor 7 (Homo sapiens, UniProt P34969); assay: Antagonist activity at human 5-HT7B receptor expressed in CHO cells assessed as inhibition of 5-CT induced cAMP production at 10^-7 M after 30 mins by TR-FRET assay; assay type: functional, cell-based
Mus musculus [8] = assay: Antidepressant activity in C57BL/6J mouse assessed as immobility time at 0.625 mg/kg, ip measured over 6 mins by tail suspension test (reference value: 160.7 +/- 12 to 170.6 +/- 9 sec); assay type: functional
Mus musculus [9] = assay: Toxicity in ip dosed C57BL/6J mouse assessed as effect on spontaneous locomotory activity at MED measured over 1 min 15 secs; assay type: organism-based; conditions: in vivo
Mus musculus [10] = assay: Antidepressant activity in C57BL/6J mouse assessed as average force at 5 mg/kg, ip measured over 6 mins by tail suspension test (reference value: 0.281 +/- 0.018 to 0.359 +/- 0.027 N); assay type: functional
Mus musculus [11] = assay: Antidepressant activity in C57BL/6J mouse assessed as immobility time at […] mg/kg, ip measured over 6 mins by tail suspension test (reference value: 160.7 +/- 12 to 170.6 +/- 9 sec); assay type: functional
Rattus norvegicus = assay: Antidepressant activity in ip dosed Wistar rat assessed as reduction in immobility time of rat by forced swim test; assay type: functional; conditions: read-out: MED
How it was run: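 Male Wistar rats (220-250 g), ip injection 30 min before test. Day 1: 15-min pre-swim in a cylinder with 15 cm of water at 25 °C, then drying under a lamp. Next day: total immobility recorded over the whole 5-min test, with fresh water for each rat.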

Mus musculus [12] = assay: Anxiolytic activity in ip dosed albino Swiss mouse assessed as increase in number of shocks accepted measured over 1 min, 15 secs by four plates test; assay type: functional; conditions: read-out: MED
How it was run: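 Male Albino Swiss mice, ip injection 60 min before test. Four-plate cage; after 15 s of habituation, each plate-to-plate crossing during a 1-min session is punished with a 0.8 mA, 0.5 s foot shock, followed by a 3-s shock-free interval. Number of shocks accepted is counted.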

Mus musculus [13] = assay: Antidepressant activity in C57BL/6J mouse assessed as number of events at 0.625 mg/kg, ip measured over 6 mins by tail suspension test (reference value: 1325.1 +/- 77.8 to 1773.4 +/- 109.9); assay type: functional
[14] = biological target: T2, 5-hydroxytryptamine receptor 1A (Homo sapiens, UniProt P08908); assay: Displacement of [3H]-8-OH-DPAT from human 5-HT1A receptor expressed in HEK293 cells after 1 hr; assay type: cell-based
T2 sequence (P08908 whole entry): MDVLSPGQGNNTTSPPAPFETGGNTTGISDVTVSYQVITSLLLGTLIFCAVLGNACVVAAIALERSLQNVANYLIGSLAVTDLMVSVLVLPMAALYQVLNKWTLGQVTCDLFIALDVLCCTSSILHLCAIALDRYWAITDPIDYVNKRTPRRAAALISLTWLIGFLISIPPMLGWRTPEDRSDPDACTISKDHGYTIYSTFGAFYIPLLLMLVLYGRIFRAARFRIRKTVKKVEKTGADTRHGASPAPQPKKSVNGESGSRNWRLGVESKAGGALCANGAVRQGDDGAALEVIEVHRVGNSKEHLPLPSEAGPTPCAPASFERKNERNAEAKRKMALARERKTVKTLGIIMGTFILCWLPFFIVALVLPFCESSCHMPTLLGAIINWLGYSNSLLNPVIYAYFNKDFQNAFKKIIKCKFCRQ
How it was run: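 Competition binding on membranes from HEK293 cells stably expressing human 5-HT7b or 5-HT1A. Incubation 1 h, at 37 °C for 5-HT7b and at room temperature for 5-HT1A. Non-specific binding defined with 10 µM 5-HT.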

Mus musculus [15] = assay: Antidepressant activity in C57BL/6J mouse assessed as number of events at […] mg/kg, ip measured over 6 mins by tail suspension test (reference value: 1325.1 +/- 77.8 to 1773.4 +/- 109.9); assay type: functional
Mus musculus [16] = assay: Toxicity in ip dosed albino Swiss mouse assessed as effect on spontaneous locomotory activity at MED measured over 2 to 6 mins; assay type: organism-based; conditions: in vivo
How it was run: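 Male Albino Swiss mice (22–28 g) received drug i.p. 60 min before testing, in 1% aqueous Tween 80 or distilled water. Each mouse was habituated alone in a plastic cage for 30 min, then ambulation was counted from 2 to 6 min. Groups of 6–10 animals, each used once.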

[17] = biological target: Adrenergic receptor alpha-1 (Rattus norvegicus); assay: Displacement of [3H]-prazosin from rat alpha1 adrenoceptor in rat cerebral cortex after 1 hr
[18] = biological target: T1, 5-hydroxytryptamine receptor 7; assay: Antagonist activity at human 5-HT7B receptor expressed in HEK293 cells assessed as inhibition of 5-CT-induced cAMP production after 30 mins by TR-FRET assay; assay type: functional, cell-based
How it was run: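 HEK293 cells stably expressing human 5-HT7b, grown in DMEM with 10% dialyzed FBS and G418, then resuspended in HBSS with 5 mM HEPES, 0.5 mM IBMX and 0.1% BSA. 450 cells per well were incubated 30 min at room temperature with compound and 6.2 nM 5-CT. After lysis, cAMP was read by LANCE TR-FRET after 1 h. Triplicate, 8 concentrations (10^-11–10^-4 M). Kb = IC50/(1+A/EC50).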

T1 sequence (P34969 whole entry): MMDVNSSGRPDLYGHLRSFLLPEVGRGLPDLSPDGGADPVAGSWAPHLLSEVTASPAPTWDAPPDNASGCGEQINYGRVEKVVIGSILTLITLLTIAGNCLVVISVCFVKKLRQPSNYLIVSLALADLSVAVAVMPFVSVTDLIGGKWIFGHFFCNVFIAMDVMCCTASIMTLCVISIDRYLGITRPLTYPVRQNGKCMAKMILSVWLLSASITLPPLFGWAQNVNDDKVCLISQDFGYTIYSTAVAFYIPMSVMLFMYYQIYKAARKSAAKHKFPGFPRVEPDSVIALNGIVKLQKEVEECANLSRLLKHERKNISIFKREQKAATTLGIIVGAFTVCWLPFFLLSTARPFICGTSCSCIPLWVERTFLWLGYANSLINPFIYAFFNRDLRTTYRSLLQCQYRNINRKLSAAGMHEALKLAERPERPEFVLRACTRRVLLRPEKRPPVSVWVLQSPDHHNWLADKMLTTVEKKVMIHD
5-hydroxytryptamine receptor 6, sequence (P50406 whole entry): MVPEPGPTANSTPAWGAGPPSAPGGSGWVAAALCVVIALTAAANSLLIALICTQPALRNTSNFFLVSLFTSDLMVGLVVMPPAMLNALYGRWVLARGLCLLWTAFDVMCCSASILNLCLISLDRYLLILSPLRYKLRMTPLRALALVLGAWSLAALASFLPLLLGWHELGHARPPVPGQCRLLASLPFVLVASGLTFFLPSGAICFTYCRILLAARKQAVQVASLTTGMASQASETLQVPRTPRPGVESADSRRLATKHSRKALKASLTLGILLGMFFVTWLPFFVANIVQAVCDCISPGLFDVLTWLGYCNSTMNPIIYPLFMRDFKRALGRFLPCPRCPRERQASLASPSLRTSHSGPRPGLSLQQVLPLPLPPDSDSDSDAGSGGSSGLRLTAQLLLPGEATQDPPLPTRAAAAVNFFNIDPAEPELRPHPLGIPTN

`O=S(=O)(NC1CCN(CCOc2ccccc2C2CCCC2)CC1)c1cccc(F)c1` gave an Activity (Mus musculus [1]) of 1400.7, a pKi [2] of 6.55 and a minimal effective dose (Mus musculus [3]) of 2.5 mg/kg. The Activity (Mus musculus [4]) was 1682, the Activity (Mus musculus [5]) was 0.641 N and the Activity (Mus musculus [6]) was “Non-toxic”. The inhibition [7] was 61%, the Time (Mus musculus [8]) was 234.4 s and the Activity (Mus musculus [9]) was “Non-toxic”. For the same compound, the Activity (Mus musculus [10]) was 0.426 N, the Time (Mus musculus [11]) was 192.5 s and the minimal effective dose (Rattus norvegicus) was 1.25 mg/kg. For the same compound, the minimal effective dose (Mus musculus [12]) was 1.25 mg/kg, the Activity (Mus musculus [13]) was 1446.8 and the pKi [14] was 6.26. The Activity (Mus musculus [15]) was 1595.4, the Activity (Mus musculus [16]) was “Non-toxic” and the Ki [17] was 1.525 µM. For the same compound, the Kb [18] was 0.085 µM.
